Laboratory results reported in paper PMC8662605 (Molecular Biology and Evolution, 2021).

Assays:
[1] = system: white-faced saki Tas2R16 (wild-type, 172N); assay type: cell-based, white-faced saki (Pithecia pithecia)
[2] = system: 172K mutant of the white-faced saki Tas2R16; assay: functional heterologous cell expression assay, calcium mobilization, mutagenesis; assay type: cell-based, white-faced saki (Pithecia pithecia); conditions: for EC50: 172K mutant of white-faced saki Tas2R16
Outline: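 Saki Tas2R16 (wild-type, or the reverse 172K mutant made by site-directed mutagenesis) was expressed from HSV-tagged pcDNA5/FRT vectors, transiently transfected into HEK293 cells stably expressing chimeric Gα16-gust44. Calcium mobilisation on bitter stimulation was recorded on a fluorescence plate reader. EC50 came from nonlinear sigmoidal dose–response fits with variable slope. Cell-surface receptor expression was measured by imaging cytometry.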

[3] = molecular target: T1, human Tas2R16 (Homo sapiens, UniProt Q9NYV7); assay type: cell-based
T1 sequence (Q9NYV7 1-291): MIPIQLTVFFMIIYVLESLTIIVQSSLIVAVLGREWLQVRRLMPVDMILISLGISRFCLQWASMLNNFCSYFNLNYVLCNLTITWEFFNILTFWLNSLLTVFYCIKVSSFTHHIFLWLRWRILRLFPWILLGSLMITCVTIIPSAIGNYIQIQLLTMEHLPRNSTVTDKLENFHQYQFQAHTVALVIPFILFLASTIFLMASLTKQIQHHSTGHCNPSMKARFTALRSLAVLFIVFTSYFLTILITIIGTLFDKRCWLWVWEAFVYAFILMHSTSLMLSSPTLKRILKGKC

[4] = 172K saki mutant versus wild-type (172N)

EC50 [1] | EC50 [3] | SMILES | EC50 [2] | fold increased EC50 value compared with the wild-type [2, 4] | sensitivity compared with the wild-type [2, 4]
500 ± 40 µM | – | O=Cc1ccccc1O[C@@H]1O[C@H](CO)[C@@H](O)[C@H](O)[C@H]1O [helicin] | 890 ± 110 µM | ~2 fold | about 50%
510 ± 30 µM | 490 ± 80 µM | OCc1ccccc1O[C@@H]1O[C@H](CO)[C@@H](O)[C@H](O)[C@H]1O [salicin] | 1120 ± 190 µM | – | about 50%
